SENP1 inh = human SENP1 catalytic domain inhibitors, primary screen, biochemical, FRET, uHTS; Sentrin-specific protease 1 (Homo sapiens), Q9P0U3; recombinant SENP1 catalytic domain, CyPet-SUMO1-YPet FRET cleavage; inhibition, % at 10 µM; 0.21% of 360,000 active; AID 624204, 2012;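 active means inhibition at least 30% at 10 µM, raw YFP signal under a set limit, fluorescence ratio 0.5 to 1.5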
Target sequence (Q9P0U3 419-644 limits assumed): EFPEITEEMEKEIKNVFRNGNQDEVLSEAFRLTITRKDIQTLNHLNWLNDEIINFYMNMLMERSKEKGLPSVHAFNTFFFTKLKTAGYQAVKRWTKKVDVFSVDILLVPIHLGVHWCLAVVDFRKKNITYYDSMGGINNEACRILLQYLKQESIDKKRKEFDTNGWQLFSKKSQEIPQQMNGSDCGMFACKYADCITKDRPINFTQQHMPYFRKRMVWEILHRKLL
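Test system: hSENP1 catalytic domain, recombinant; Amount: 20 pM final SENP1 enzyme; Medium: Tris pH 8 buffer plus EDTA, NaCl, BME, BSA, NP40, catalase; Schedule: 50 min enzyme reaction, room temperature, light-protected; Technique: FRET fluorescence in CFP and YFP emission channels; Controls: no-enzyme wells low, DMSO-plus-enzyme wells high control.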
Arrestin-AP2 inh = inhibitors of beta-arrestin/AP2 binding, primary screen, biochemical, GPCR trafficking, flow cytometry; FITC-arrestin peptide / GST-AP2 beads; AP2 beta2 appendage carries R879A mutation; inhibition, % at 10 µM; 0.31% of 340,000 active; AID 504490, 2011;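 active means inhibition above a set limit, near 3 SD of compounds lacking own fluorescence, cut at about 54% in these data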
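System: GST-AP2 R879A bound to glutathione beads, E. coli-expressed. Also added: 50 nM FITC-arrestin peptide. Schedule: compound with beads 12 min RT, then probe 1 h RT. Signal: bead flow cytometry, FITC channel. Read-out basis: percent response.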
iPSC survival up = enhancers of single-cell hiPSC survival, primary screen, ATPlite luminescence; 100% = ROCK inhibitor wells, 0% = DMSO; 0.044% of 360,000 active; survival enhancement, % at 20 µM; AID 602274, 2012; in the data active means survival enhancement above about 18%;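 further: cells exposed to compounds for 16 hours before the ATP read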
FAS TE block = FAS thioesterase domain inhibitors, primary screen, biochemical, fluorescence intensity, uHTS. Fatty acid synthase (Homo sapiens), P49327. recombinant FAS-TE, OMFH fluorogenic substrate, fluorescence endpoint. inhibition, % at 15 µM. 0.67% of 360,000 active. AID 602261, 2012;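 active means compounds whose normalised, plate-corrected inhibition of enzyme fluorescence in the single-dose primary screen is 50% or more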
NR3A LBD binder = binders of NR3A ligand-binding domain, primary screen, biophysical, differential scanning fluorimetry, uHTS; 2.5% of 340,000 active; Tm shift relative to glycine control, % at 25 µM; NR3A LBD differential scanning fluorimetry, Tm shift; 0% = protein alone, 100% = glycine-bound protein; AID 1259313, 2017;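 active means melting temperature shift of at least 10% of the positive control shift, at one fixed dose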
Cardio protect = cardioprotection against H2O2-induced cell death, primary screen, uHTS, H9c2 cells, ATPLite luminescence; protection from H2O2 cell death, % at 20 µM; H9c2 cardiomyocytes, H2O2 injury protection, 2 h; 0.63% of 360,000 active;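 active means compounds giving at least 50% protection of heart cells from peroxide-induced death in the single-dose screen, raw or plate-pattern-corrected value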
Of the large screens only hits and unclear results are named; the others gave an inactive call. This is a sample that favours compounds with a hit; in the whole collection about 4% have one here.

Cc1ccc(-c2csc3ncnc(N4CCc5ccccc5C4)c23)cc1	none
O=C(NNC(=O)c1cccc2ccccc12)c1ccc(Cl)cc1Cl	NR3A LBD binder 23
Cc1cc(NC(=O)c2ccc([N+](=O)[O-])cc2)no1	none
COc1cc(C(Nc2ccccn2)c2ccc3ccc(C)nc3c2O)cc(OC)c1O (configuration not stated)	none
Cc1cc2nnc(SCC(=O)Nc3cc(S(=O)(=O)N4CCOCC4)ccc3Cl)n2c2ccccc12	none
O=C(Nc1cccc([N+](=O)[O-])c1)c1ccccc1	none
FC(F)(F)c1cccc(NC(=S)Nc2ccc(Cl)cc2Cl)c1	none
C[C@H](CO)N1C[C@H](C)[C@@H](CN(C)C(=O)Nc2ccc3c(c2)OCO3)Oc2ccc(NC(=O)Nc3ccc(C(F)(F)F)cc3)cc2C1=O	NR3A LBD binder 11 (no result: Arrestin-AP2 inh)
Cc1ccc(Sc2ncccc2NC(=O)c2ccccc2Cl)cc1	NR3A LBD binder 14
CCSC1=N/C(=C\c2cccc(F)c2)C(=O)S1	NR3A LBD binder 15
COc1cccc2sc(N(CCCN(C)C)C(=O)c3ccc(S(=O)(=O)N4CCc5ccccc5C4)cc3)nc12	none
CC(NC(=O)CSc1n[nH]c(N)n1)c1ccccc1 (configuration not stated)	none
O=C(O)c1cccc(Nc2nc(-c3cccnc3)nc3ccccc23)c1	none (no result: Arrestin-AP2 inh)
COc1ccc(OCC(=O)N/N=C(\C)c2ccc(OC)cc2)cc1	none
CC(C)CCNC(=S)Nc1ccccc1F	NR3A LBD binder 13.7
COc1cc(C(=O)NCc2ccccc2)ccc1OC(F)F	none
COCCNC(=O)c1cccc(OC2CCN(Cc3ccc(C(=O)OC)cc3)CC2)c1	none
Cc1cc2c(cc1C)-n1nnnc1C(N1CCN(c3ccccc3F)CC1)C(=O)N2 (configuration not stated)	none (no result: Arrestin-AP2 inh, iPSC survival up, FAS TE block, NR3A LBD binder, Cardio protect)
COc1ccc(CNC(=O)C2CCN(S(=O)(=O)N3CCC(C)CC3)CC2)c(OC)c1	none (no result: Arrestin-AP2 inh, NR3A LBD binder)
Oc1ccc(/C=N/N2CCCCC2)c(O)c1	NR3A LBD binder 33
CCOC(=O)c1cc(-c2ccccc2)nn1CC1CC(c2ccc(OC)cc2)=NO1 (configuration not stated)	NR3A LBD binder 12.9
CCCc1cnc(Nc2nc(C(N)Cc3ccc(C(F)(F)F)cc3)cs2)nc1 (configuration not stated)	none (no result: Arrestin-AP2 inh, NR3A LBD binder)
CC(=C/c1ccc(C(C)C)cc1)/C=N/NC(=O)c1ccncc1	Cardio protect 58
NNc1nc(NCc2ccccc2)nc(N2CCOCC2)n1	NR3A LBD binder 14
Brc1ccc(CSc2ccc3nnc(-c4cccnc4)n3n2)cc1	Cardio protect 68
Cc1ccc(/C=N/NC(=O)c2nnn(-c3nonc3N)c2CNc2ccccc2)cc1	NR3A LBD binder 35
O=C(NCC(F)(F)F)c1ccc2sc([C@@H]3O[C@H](CO)[C@H](O)[C@H](O)[C@H]3O)nc2c1	none (no result: Arrestin-AP2 inh, NR3A LBD binder)
O=C(CCN1C(=O)C2CC=C(Cl)CC2C1=O)Nc1ccccc1O (configuration not stated)	NR3A LBD binder 11
Cc1nnc(NC(=O)c2ccc(C)c(S(=O)(=O)N3CCOCC3)c2)s1	none
CC1(C)C([N+](=O)[O-])C(c2ccc(F)cc2)NC(c2ccc(F)cc2)C1[N+](=O)[O-] (configuration not stated)	none
CN(C)c1ccc(C(C(=O)NCC2CCCO2)N(Cc2ccccc2)C(=O)c2snc(C(N)=O)c2N)cc1 (configuration not stated)	Cardio protect 51.4
CCOC(=O)[C@]12CCC=C1N(Cc1ccccc1)C(=O)[C@H](CC(=O)N1CCOCC1)C2	none (no result: Arrestin-AP2 inh, NR3A LBD binder, Cardio protect)
COc1ccc(CN2C(=O)C(CC(=O)NCc3cccc4ccccc34)CC(C(=O)N(C(C)C)C(C)C)=C2C)cc1 (configuration not stated)	none (no result: Arrestin-AP2 inh, NR3A LBD binder)
COc1ccc(NC(=O)CSc2nc(N3CCCCC3)nc(N3CCCCC3)n2)cc1	NR3A LBD binder 13
C[C@@H]1CN([C@H](C)CO)C(=O)c2cc(NC(=O)Nc3ccc(C(F)(F)F)cc3)ccc2O[C@H]1CN(C)C(=O)Nc1ccc(F)cc1	NR3A LBD binder 18
CN(Cc1ccc(Cl)cc1Cl)C(=O)C1CC(=O)N(Cc2ccco2)C1 (configuration not stated)	none (no result: Arrestin-AP2 inh, NR3A LBD binder)
CCc1nc2ccc(C(=O)N3CCN(S(=O)(=O)CC)CC3)cn2c1N(CC)CCN(C)C	none (no result: Arrestin-AP2 inh, NR3A LBD binder)
CCOC(=O)c1c(C)[nH]c(C)c1C(=O)COc1ncnc2cc([N+](=O)[O-])ccc12	Cardio protect 65
O=C(O)c1ccc(C[n+]2c(-c3ccccc3)csc2Nc2ccccc2)cc1	NR3A LBD binder 18
CCOC(=O)/C(C#N)=C1/C=C(C)NC(c2ccccc2O)=N1	NR3A LBD binder 14.0
Cc1ccnc(NC(c2ccccc2)c2ccc3cccnc3c2O)c1 (configuration not stated)	NR3A LBD binder 147.9
Cc1noc(C)c1COC(=O)c1ccc(-c2nc3ccccc3s2)s1	NR3A LBD binder 21
CCOC(=O)N/N=C/c1ccc(F)cc1F	none
CC[C@H](C)[C@@H](CO)NC(=O)[C@H]1O[C@@H](n2ccc(N)nc2=O)[C@H](O)[C@@H]1O	none (no result: Arrestin-AP2 inh, NR3A LBD binder)
Cn1c(=O)c2c(ncn2CC(O)CNc2ccc(Br)cc2)n(C)c1=O (configuration not stated)	NR3A LBD binder 22.9
CC1(C(=O)NS(=O)(=O)c2cccc(F)c2)CCN1C(=O)CC1CCCCC1 (configuration not stated)	none (no result: Arrestin-AP2 inh, NR3A LBD binder)
Cc1cc(C)cc(C(=O)N2CCC(CCC(=O)NC3CC3)CC2)c1	none
COc1ccccc1NS(=O)(=O)c1cccc(NC(=O)Nc2ccc(Cl)cc2)c1	NR3A LBD binder 18
CCNC(=O)C1(C)CCN(C(=O)CCc2ccccc2)C1 (configuration not stated)	none (no result: Arrestin-AP2 inh, NR3A LBD binder)
CC(=O)c1cccc(NC(=O)C(OC(=O)c2ccccc2NS(=O)(=O)c2cccs2)c2ccccc2)c1 (configuration not stated)	NR3A LBD binder 30
O=C(Nc1cccc2ccccc12)N1CCOCC1	NR3A LBD binder 17.3
O=S(=O)(NCC(Nc1ccccc1)c1ccccc1)c1ccc(Cl)cc1 (configuration not stated)	NR3A LBD binder 17.1
COc1cc([N+](=O)[O-])ccc1NC(=O)Nc1nc2c(s1)CCCC2	NR3A LBD binder 10.9
